# TAAR1 ag: human TAAR1 agonism. AID 624467. activation, % at 3 µM. CHO RD-HGA16 TAAR1, Fluo-8 calcium fluorescence; vehicle wells 0%, saturating PEA agonist 100%. actives 0.99% (n = 360,000);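 active = activation above the mean activation of all test compounds in the run plus 3 SD, cut at about 38% in these data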
# Target sequence (Q96RJ0 whole entry, looked up): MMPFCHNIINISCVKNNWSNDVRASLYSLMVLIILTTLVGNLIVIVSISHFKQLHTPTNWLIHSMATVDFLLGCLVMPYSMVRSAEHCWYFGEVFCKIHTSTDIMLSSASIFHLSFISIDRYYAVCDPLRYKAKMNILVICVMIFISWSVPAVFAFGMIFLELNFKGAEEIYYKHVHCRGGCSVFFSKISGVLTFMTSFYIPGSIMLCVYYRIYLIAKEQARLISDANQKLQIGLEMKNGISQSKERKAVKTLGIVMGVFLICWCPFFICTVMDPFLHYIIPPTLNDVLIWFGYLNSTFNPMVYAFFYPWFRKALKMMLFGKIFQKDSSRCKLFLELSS
#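 Assay system – CHO-derived RD-HGA16 cells with stable Gα16 and human TAAR1 · Compound dosing – one-point dosing at 3 µM (nominal) · Incubation – 17-24 h seeding, 75 min 37 °C dye, 30 min RT · Measured by – kinetic Fluo-8 calcium fluorescence · Control set – DMSO vehicle as 0%, PEA at EC100 as 100% · Repeats – single well for each compound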
# VLA-4 inh: inhibition in a human VLA-4 binding assay | P13612 | VLA-4 expressing cells, ligand binding flow cytometry | inhibition, % (about 7 µM as worked out from the volumes in the protocol) | actives 0.2% (n = 330,000); in the data active = inhibition above about 50%
# Rce1 inh: yeast Ras-converting enzyme inhibition; Q03530; yeast membranes, quenched prenylated peptide cleavage fluorescence; calls only; actives 0.27% (n = 290,000);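 active = fall in fluorescence gain of 50% or more versus controls, with final raw signal at or below 3038400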;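 note: plate controls were neutral control wells for no effect and wells lacking membranes for full effect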
# TAAR1 antag: human TAAR1 antagonism; Q96RJ0; CHO RD-HGA16 TAAR1, Fluo-8 calcium fluorescence, antagonist; inhibition, % at 3 µM; actives 1.5% (n = 360,000); AID 624466;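 active = inhibition above a per-plate cutoff, the mean inhibition of test compounds on that plate plus 3 SD, cut at about 49% in these data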;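 note: 0% = DMSO plus EC80 beta-PEA response and 100% = DMSO alone without agonist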
#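 System: RD-HGA16 CHO cells with stable hTAAR1 and Gα16 | Probe or stimulus: EC80 β-phenethylamine stimulus | Dosing: 3 µM, single point | Times: Dye loading 75 min at 37 °C, then 30 min room temperature | Measured by: Fluo-8 calcium-sensitive fluorescence | Read-out basis: % inhibition of agonist calcium response | Replicates: n of 1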
# Platelet DG rel: modulates dense granule release in human platelets | human platelet-rich plasma, SFLLRN dense granule ATP release, luminescence | inhibition, %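 (compounds screened at 7.5 µM in platelet-rich plasma)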 | actives 0.22% (n = 300,000);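 active = mean replicate score, as percent of positive control, at or above 50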
# The depositor's hits bear a star; i = inactive; / = not tested or not shown; + = active, no number. Only some compounds are listed: those with a hit (about 2.6% of all), similar ones and a draw of the others.
SMILES,TAAR1 ag,VLA-4 inh,Rce1 inh,TAAR1 antag,Platelet DG rel
COc1ccc(CN(C)C(=O)[C@H](Cc2ccccc2)NC(=O)c2ccco2)c(OC)c1,21.3,13.9,/,39.8,/
O=C(Nc1cccnc1)c1cc(-c2ccc(Cl)c(Cl)c2)on1,1.0,-2.5,i,-6.1,55.0*
Cc1cc(C(=O)COC(=O)c2ccc(CO)cc2)c(C)n1CC1COc2ccccc2O1 (centres undefined),22.8,-3.3,i,49.5*,-1.3
CC1CN(S(=O)(=O)c2ccc(CN3C(=O)c4cccnc4C3=O)cc2)c2ccccc2O1 (centres undefined),5.3,-1.4,i,-15.9,-3.2
NC(=O)N1CCN(C(=O)c2ccco2)CC1,6.8,1.9,i,-4.5,50.8*
O=C(COC(=O)Cc1c[nH]c2ccccc12)NC1CCS(=O)(=O)C1 (centres undefined),1.1,3.0,i,-9.9,-6.1
O=C(CC1NCCc2ccccc21)Nc1ccc(Oc2ccccc2)cc1 (centres undefined),42.3*,7.7,i,-1.8,-0.3
CN(C)CCN(Cc1ccc(Cl)cc1)c1ccccn1,5.1,8.1,i,-10.7,-2.9
O=C(NCc1cccc(Cl)c1)c1ccc2ccccc2n1,4.3,6.7,i,-22.9,8.8
CCOC(=O)C1=C(C)NC(C)=C(C(=O)OCC)C1C(=O)OCC(=O)NCCc1ccc(S(N)(=O)=O)cc1,1.0,-1.0,i,-10.6,1.4
CC1(C(=O)NS(=O)(=O)c2ccc3ccccc3c2)CCN1C(=O)Cc1ccc(Cl)cc1Cl (centres undefined),0.8,/,/,-13.9,/
Oc1ccc(Br)cc1/C=N/n1c(COc2ccccc2)n[nH]c1=S,-0.5,5.3,i,-19.7,9.2
N#Cc1c(N2CCN(C(=O)c3ccccc3)CC2)nc(-c2ccccc2)c2c1CCCC2,6.3,9.3,+,15.2,3.0
Cc1[nH]c2ccccc2c1CC(=O)Nc1ccc(Nc2cccnc2)c(-c2ccc(Oc3ccccc3)cc2)c1,0.4,/,/,8.6,/
CCOC(=O)c1nc2sc3c(c2c(=O)[nH]1)CCCC3,-2.6,0.3,i,-6.9,60.4*
CCO[C@@H]1OC(C(=O)N2CCN(Cc3ccccc3)CC2)=C[C@H](c2ccccc2)[C@H]1CCCO,11.8,43.3,+,16.0,-2.0
O=C1OC/C(=C(/O)c2ccc(Cl)cc2)C1=O,0.5,-3.9,i,-3.2,-2.9
Cc1nonc1C(=O)N/N=C/c1ccc(O)c(O)c1,2.5,-15.7,i,-6.8,67.0*
CN(C)S(=O)(=O)c1cccc(N=c2scc(-c3ccc4c(c3)NC(=O)CO4)n2CC2CCCO2)c1 (centres undefined),26.9,-12.2,i,52.5*,-7.0
N=c1n(CC(=O)c2ccc(Br)cc2)c2ccccc2n1Cc1ccccc1,37.9*,0.0,/,-4.0,/
CCOC(=O)C1CCCN(S(=O)(=O)c2ccc(S(=O)(=O)N3CCCC3)cc2)C1 (centres undefined),5.4,-2.0,i,1.6,6.1
COc1ccc(-n2c(SCC(=O)Nc3ccccc3)nnc2-c2ccc(NS(=O)(=O)c3ccc(C)cc3)cc2)cc1,9.2,14.5,i,52.5*,1.3
COc1cccc(CN(C)C(=O)C(Cc2ccccc2)NC(=O)c2ccccc2)c1OC (centres undefined),11.2,-1.9,i,50.0*,8.8
N#Cc1ccccc1S(=O)(=O)N1CCN(C(=O)CN2C(=O)NC3(CCCC3)C2=O)CC1,-0.2,1.6,i,-12.6,14.5
COc1ccc(C(=O)O/N=C(\C)c2ccccc2)cc1,11.0,17.6,i,18.0,64.9*
Cc1cccc(Cn2cnc3c(nnn3Cc3ccccc3F)c2=O)c1,18.1,-6.8,i,60.3*,-8.8
O=C(CNC(=O)c1cccc(Cl)c1)N/N=C/c1cccnc1,0.4,18.9,i,-8.3,16.1
COc1ccc2[nH]c(C(=O)O)c(NC(=O)c3cc(OC)c(OC)c(OC)c3)c2c1,7.9,1.9,i,4.7,4.0
CCS(=O)(=O)N1CCN(C2CCC(c3ccccc3)CC2)CC1 (centres undefined),/,-14.0,+,/,-2.9

# Screening results as filed in PubChem.
